Assay results published in ChEMBL document CHEMBL2203116, “Synthesis and evaluation of novel carbon-11 labeled oxopurine analogues for positron emission tomography imaging of translocator protein (18 kDa) in peripheral organs” (J Med Chem, 2011).

Columns and labels:
Lung [1] = test: Drug uptake in Sprague-Dawley rat lung at 0.15 nmol, iv pretreated with unlabeled (R)-PK11195 by PET scanning; format: ADME, organism-based; details: in vivo
Summary of the method: (§1)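 Male Sprague-Dawley rats (6–8 weeks old), isoflurane-anesthetized, prone. ROIs on lung, heart, kidney, liver, small intestine and cardiac blood pool. Uptake decay-corrected to injection time and expressed as SUV (body-weight normalized). n = 4, mean ± SD.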

Kidney [2] = test: Drug uptake in Sprague-Dawley rat kidney at 0.15 nmol, iv pretreated with unlabeled (R)-PK11195 by PET scanning; format: ADME, organism-based; details: in vivo; summary of the method: as §1
Lung [3] = test: Drug uptake in Sprague-Dawley rat lung at 0.15 nmol, iv pretreated with unlabeled AC-5216 by PET scanning; format: ADME, organism-based; details: in vivo; summary of the method: as §1
Heart [4] = test: Drug uptake in Sprague-Dawley rat heart at 0.15 nmol, iv pretreated with unlabeled AC-5216 by PET scanning; format: ADME, organism-based; details: in vivo
Summary of the method: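 Isoflurane-anesthetized Sprague-Dawley rats underwent 30-min PET after iv [11C]radioligand, with unlabeled blocker given iv 1 min before tracer. Blockers were (R)-PK11195 at 3.0 mg/kg or AC-5216 at 1.0 mg/kg in 300 μL saline with 10% ethanol and 5% polysorbate 80. Regional uptake was decay-corrected SUV (n = 4).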

Kidney [5] = test: Drug uptake in Sprague-Dawley rat kidney at 0.15 nmol, iv pretreated with unlabeled AC-5216 by PET scanning; format: ADME, organism-based; details: in vivo; summary of the method: as §1
Liver [6] = test: Drug uptake in Sprague-Dawley rat liver at 0.15 nmol, iv pretreated with unlabeled AC-5216 measured after 27.5 mins by PET scanning relative to control; format: ADME, organism-based; details: in vivo
Summary of the method: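 Male Sprague-Dawley rats, 6-8 weeks, isoflurane-anesthetized. A blocking TSPO ligand (1.0 mg/kg, in 300 μL saline with 10% ethanol and 5% polysorbate 80) was injected 1 min before iv radioligand (16-18 MBq/200 μL). Liver ROI as decay-corrected SUV (injected activity, body weight), 27.5-min value versus controls; n = 4.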

[7] = Metabolic stability in Sprague-Dawley rat lung assessed as unchanged compound at 0.32 nmol, iv after 30 mins by analytical radio- HPLC; format: ADME, organism-based; details: read-out: Stability
[8] = Metabolic stability in Sprague-Dawley rat heart assessed as unchanged compound at 0.32 nmol, iv after 30 mins by analytical radio- HPLC; format: ADME, organism-based; details: read-out: Stability
Summary of the method: (§2)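 Rats (n = 3) given radioligand iv (37 MBq/100 μL, 0.32 nmol) and killed at 30 min. Heart and kidney homogenized in ice-cold MeCN/H2O 4/6, centrifuged 15000 rpm for 1 min at 4 °C. Supernatant run on analytical radio-HPLC (C18, MeCN/H2O 4/6). Percent parent = parent peak area over total peak areas, decay-corrected. Mean ± SD.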

[9] = Metabolic stability in Sprague-Dawley rat kidney assessed as unchanged compound at 0.32 nmol, iv after 30 mins by analytical radio- HPLC; format: ADME, organism-based; details: read-out: Stability; summary of the method: as §2
[10] = Metabolic stability in Sprague-Dawley rat liver assessed as unchanged compound at 0.32 nmol, iv after 30 mins by analytical radio- HPLC; format: ADME, organism-based; details: read-out: Stability
[11] = Metabolic stability in Sprague-Dawley rat plasma assessed as unchanged compound at 0.32 nmol, iv after 30 mins by analytical radio- HPLC; format: ADME, organism-based; details: read-out: Stability
Blood [12] = test: Biodistribution in LPS-treated Sprague-Dawley rat blood at 0.19 nmol, iv by gamma counting; format: ADME, organism-based; details: in vivo
Summary of the method: (§3)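 Male Sprague-Dawley rats were given intratracheal LPS (E. coli O127:B8, 5.0 mg/kg in 50 μL saline) or 50 μL saline vehicle 24 h before tracer. [11C]Radioligand (16 MBq/200 μL, 0.19 nmol) in saline was injected via the tail vein. Rats were killed at 30 min (n = 4 per group). Tissues were weighed and gamma-counted, expressed as decay-corrected %ID/g.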

Brain [13] = test: Biodistribution in LPS-treated Sprague-Dawley rat brain at 0.19 nmol, iv by gamma counting; format: ADME, organism-based; details: in vivo; summary of the method: as §3
Heart [14] = test: Biodistribution in LPS-treated Sprague-Dawley rat heart at 0.19 nmol, iv by gamma counting; format: ADME, organism-based; details: in vivo; summary of the method: as §3
Liver [15] = test: Biodistribution in LPS-treated Sprague-Dawley rat liver at 0.19 nmol, iv by gamma counting; format: ADME, organism-based; details: in vivo; summary of the method: as §3
Rattus norvegicus [16] = test: Biodistribution in LPS-treated Sprague-Dawley rat small intestine at 0.19 nmol, iv by gamma counting; format: ADME, organism-based; details: in vivo; summary of the method: as §3
Blood [17] = test: Biodistribution in Sprague-Dawley rat blood at 0.19 nmol, iv by gamma counting; format: ADME, organism-based; details: in vivo; summary of the method: as §3
Brain [18] = test: Biodistribution in Sprague-Dawley rat brain at 0.19 nmol, iv by gamma counting; format: ADME, organism-based; details: in vivo; summary of the method: as §3
Lung [19] = test: Biodistribution in Sprague-Dawley rat lung at 0.19 nmol, iv by gamma counting; format: ADME, organism-based; details: in vivo; summary of the method: as §3
Heart [20] = test: Biodistribution in Sprague-Dawley rat heart at 0.19 nmol, iv by gamma counting; format: ADME, organism-based; details: in vivo; summary of the method: as §3
Liver [21] = test: Biodistribution in Sprague-Dawley rat liver at 0.19 nmol, iv by gamma counting; format: ADME, organism-based; details: in vivo; summary of the method: as §3
Pancreas = test: Biodistribution in Sprague-Dawley rat pancreas at 0.19 nmol, iv by gamma counting; format: ADME, organism-based; details: in vivo; summary of the method: as §3
Adrenal = test: Biodistribution in Sprague-Dawley rat adrenal at 0.19 nmol, iv by gamma counting; format: ADME, organism-based, Adrenal tissue; details: in vivo; summary of the method: as §3
Rattus norvegicus [22] = test: Biodistribution in Sprague-Dawley rat small intestine at 0.19 nmol, iv by gamma counting; format: ADME, organism-based; details: in vivo; summary of the method: as §3
Muscle tissue = test: Biodistribution in Sprague-Dawley rat muscle at 0.19 nmol, iv by gamma counting; format: ADME, organism-based; details: in vivo; summary of the method: as §3
Lung [23] = test: Drug uptake in Sprague-Dawley rat lung at 0.15 nmol, iv after 30 mins by PET scanning; format: ADME, organism-based; details: in vivo, 0.5 h; summary of the method: as §1
Heart [24] = test: Drug uptake in Sprague-Dawley rat heart at 0.15 nmol, iv up to 30 mins by PET scanning; format: ADME, organism-based; details: in vivo, 0.5 h
Summary of the method: (§4)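 Isoflurane-anesthetized male Sprague-Dawley rats lay prone and received an iv bolus of [11C]radioligand in 200 μL. 3D list-mode emission scans ran 30 min from injection. Regions of interest were drawn on the organs and cardiac blood pool. Uptake was decay-corrected to injection time and expressed as SUV (normalized to injected radioactivity and body weight). Values are mean of n = 4.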

Liver [25] = test: Drug uptake in Sprague-Dawley rat liver at 0.15 nmol, iv up to 30 mins by PET scanning; format: ADME, organism-based; details: in vivo, 0.5 h; summary of the method: as §1
Blood [26] = test: Drug uptake in Sprague-Dawley rat cardiac blood pool at 0.15 nmol, iv up to 30 mins by PET scanning; format: ADME, organism-based; details: in vivo, 0.5 h; summary of the method: as §4
Intestine = test: Drug uptake in Sprague-Dawley rat small intestine at 0.15 nmol, iv up to 30 mins by PET scanning; format: ADME, organism-based; details: in vivo, 0.5 h; summary of the method: as §1
Lung [27] = test: Drug uptake in Sprague-Dawley rat lung at 0.15 nmol, iv after 2 mins by PET scanning; format: ADME, organism-based; details: in vivo; summary of the method: as §1
Heart [28] = test: Drug uptake in Sprague-Dawley rat heart at 0.15 nmol, iv after 2 mins by PET scanning; format: ADME, organism-based; details: in vivo; summary of the method: as §4
Kidney [29] = test: Drug uptake in Sprague-Dawley rat kidney at 0.15 nmol, iv after 2 mins by PET scanning; format: ADME, organism-based; details: in vivo; summary of the method: as §1
Blood [30] = test: Drug uptake in Sprague-Dawley rat cardiac blood pool at 0.15 nmol, iv after 2 mins by PET scanning; format: ADME, organism-based; details: in vivo; summary of the method: as §4
Lung [31] = test: Drug uptake in Sprague-Dawley rat lung at 0.15 nmol, iv after 27.5 mins by PET scanning; format: ADME, organism-based; details: in vivo; summary of the method: as §1
Heart [32] = test: Drug uptake in Sprague-Dawley rat heart at 0.15 nmol, iv after 27.5 mins by PET scanning; format: ADME, organism-based; details: in vivo; summary of the method: as §4
Kidney [33] = test: Drug uptake in Sprague-Dawley rat kidney at 0.15 nmol, iv after 27.5 mins by PET scanning; format: ADME, organism-based; details: in vivo; summary of the method: as §1

CCN(Cc1ccncc1)C(=O)Cn1c(=O)n([11CH3])c2cnc(-c3ccccc3)nc21
Drug uptake (Lung [1]): Not Active
Drug uptake (Kidney [2]): Not Active
Drug uptake (Lung [3]): Not Active
Drug uptake (Heart [4]): Not Active
Drug uptake (Kidney [5]): Not Active
fold change (FC) (Liver [6]): 1.5
remaining at 0.5 h [7]: 92.1%
remaining at 0.5 h [8]: 93.8%
remaining at 0.5 h [9]: 94.7%
remaining at 0.5 h [10]: 43.6%
remaining at 0.5 h [11]: 23.4%
Drug uptake (Blood [12]): 0.08 % ID/g
Drug uptake (Brain [13]): 0.02 % ID/g
Drug uptake (Heart [14]): 2.17 % ID/g
Drug uptake (Liver [15]): 1.03 % ID/g
Drug uptake (Rattus norvegicus [16]): 2.68 % ID/g
Drug uptake (Blood [17]): 0.06 % ID/g
Drug uptake (Brain [18]): 0.02 % ID/g
Drug uptake (Lung [19]): 1.65 % ID/g
Drug uptake (Heart [20]): 2.1 % ID/g
Drug uptake (Liver [21]): 0.53 % ID/g
Drug uptake (Pancreas): 0.38 % ID/g
Drug uptake (Adrenal): 7.49 % ID/g
Drug uptake (Rattus norvegicus [22]): 1.57 % ID/g
Drug uptake (Muscle tissue): 0.11 % ID/g
Drug uptake (Lung [23]): Active
Drug uptake (Heart [24]): Active
Drug uptake (Liver [25]): Active
Drug uptake (Blood [26]): Active
Drug uptake (Intestine): Active
SUV (Lung [27]): 3.4
SUV (Heart [28]): 4.6
SUV (Kidney [29]): 3.3
SUV (Blood [30]): 3
SUV (Lung [31]): 0.5
SUV (Heart [32]): 0.9
SUV (Kidney [33]): 1
